Shown is part of a subset that was picked to be rich in hits.
T cruzi growth-1: blocks T. cruzi growth in NIH3T3 culture | actives 5.9% (n = 77,000) | T. cruzi beta-gal in NIH3T3, GalScreen luminescence, 90 h | inhibition, % at 8.34 µM;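 active means mean inhibition above about 93%, with at least 55% of replicates each passing it, limit read from the data, passing the limit was not always enough; inconclusive means only one of those two conditions holds; inactive means neither condition holds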
GASC1 inh: inhibitors of human demethylase GASC-1 KDM4C | Q9H3R0 | GST-KDM4C 2-372, H3K9me3 peptide, LANCE TR-FRET | inhibition, % at 12.5 µM | actives 0.15% (n = 96,000);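 active means mean replicate inhibition above about 25%, with at least 55% of replicates also reaching it, limit read from the data, passing the limit was not always enough; inconclusive means only one of those two conditions met; inactive means neither condition met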
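reagent = H3K9me3 peptide substrate, Fe(II), 2-oxoglutarate | system = GST-tagged GASC-1 (JMJD2C) catalytic fragment, aa 2-372 | amount = enzyme final amount 10 nM | read-out = Fall in 671/618 emission ratio as inhibition | medium = HEPES buffer, pH 7.5, plus ascorbate | schedule = 30 min reaction, 60 min detection, RT | measured by = LANCE TR-FRET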
IDH1 R132H inh: inhibitors of human IDH1 R132H. IDH1 R132H reductase, diaphorase/resazurin fluorescence, 60 min. actives 0.18% (n = 70,000). AID 624101. inhibition, % at 10 µM; in the data active means inhibition above about 34%; inconclusive means no clear call, values can overlap the other calls; inactive means below about 11%;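 further: 0% = DMSO and 100% = no enzyme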
Target sequence (O75874 whole entry R132H): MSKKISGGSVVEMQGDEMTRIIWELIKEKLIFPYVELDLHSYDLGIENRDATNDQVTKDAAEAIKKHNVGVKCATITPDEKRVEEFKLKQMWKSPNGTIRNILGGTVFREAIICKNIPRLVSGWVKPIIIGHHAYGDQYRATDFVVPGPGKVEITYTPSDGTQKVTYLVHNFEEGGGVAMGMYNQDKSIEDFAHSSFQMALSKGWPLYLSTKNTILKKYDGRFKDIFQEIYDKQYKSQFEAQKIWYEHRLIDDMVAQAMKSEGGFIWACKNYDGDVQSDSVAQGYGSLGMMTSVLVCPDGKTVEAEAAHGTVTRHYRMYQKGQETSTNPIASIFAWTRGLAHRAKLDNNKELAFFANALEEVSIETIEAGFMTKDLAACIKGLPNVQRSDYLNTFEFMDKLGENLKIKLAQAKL
T cruzi growth-2: Trypanosoma cruzi proliferation inhibition. shares compounds with T cruzi growth-1. T. cruzi beta-gal in NIH3T3, GalScreen luminescence, 90 h. inhibition, % at 8.35 µM. actives 72% (n = 5,600). AID 651739;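 active means mean replicate inhibition above about 95% and at least 55% of replicates individually reaching it, limit read from the data; inconclusive means only one of the two criteria is met; inactive means neither criterion is met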
T cruzi growth-3: blocks T. cruzi growth in NIH3T3 host cells. shares compounds with T cruzi growth-1. T. cruzi beta-gal in NIH3T3, GalScreen luminescence, 90 h. inhibition, % at 2.09 µM. actives 21% (n = 5,600). AID 651740;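 active means mean inhibition above about 95%, with at least 55% of replicates also reaching it, limit read from the data; inconclusive means meets just one of the two conditions; inactive means meets neither condition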;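 further: plate controls were neutral control median for no effect and positive control median for full effect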
NIH3T3 tox: NIH/3T3 (mouse) viability loss; actives 14% (n = 5,600); cytotoxicity (signal decrease), % at 8.35 µM; NIH/3T3 viability, CellTiter-Glo ATP luminescence, 90 h; shares compounds with T cruzi growth-1;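 active means mean signal decrease across replicates above about 35% based on untreated-well scatter, with enough replicates individually passing, limit read from the data; inconclusive means no rule stated though some were filed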;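 further: 0% = median of neutral control wells and 100% = median of positive control wells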
NIH3T3 tox 2: cytotoxicity in mouse NIH/3T3 fibroblasts; shares compounds with T cruzi growth-1; NIH/3T3 viability, CellTiter-Glo ATP luminescence, 90 h; inhibition, % at 24.9 µM; actives 56% (n = 5,600); AID 651744;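 active means mean loss of cell viability signal at or above a set limit, and enough replicates individually reaching it; inconclusive means meets only the mean limit or only the replicate share; inactive means meets neither condition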;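 further: 0% = median of neutral control wells and 100% = median of positive control wells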
An asterisk follows results filed as active; u = inconclusive; x = no result shown; + = active, no number.

SMILES	T cruzi growth-1	GASC1 inh	IDH1 R132H inh	T cruzi growth-2	T cruzi growth-3	NIH3T3 tox	NIH3T3 tox 2
COc1ccc(S(=O)(=O)Nc2ccc3c(c2)C(=O)N([C@H](C)CO)C[C@@H](C)[C@H](CN(C)S(=O)(=O)c2ccc(OC)cc2)OCCCC[C@@H](C)O3)cc1	u	-3	-1	102*	63	18	12
C[C@@H]1CN([C@H](C)CO)S(=O)(=O)c2ccc(C#Cc3ccccc3)cc2O[C@@H]1CN(C)C(=O)Cc1ccccn1	u	1	0	109*	73	24	58*
CN1CCN(C(=O)CN(c2cccc([N+](=O)[O-])c2)S(C)(=O)=O)CC1	x	x	0	x	x	x	x
CO[C@@H]1CN(C)C(=O)c2cc(NS(=O)(=O)c3ccccc3)ccc2OC[C@H](C)N(Cc2cccnc2)C[C@@H]1C	24	-1	0	x	x	x	x
C[C@@H]1CCCCO[C@@H](CN(C)S(=O)(=O)c2ccccc2)[C@@H](C)CN([C@@H](C)CO)C(=O)c2cc(NC(=O)Nc3ccc(F)cc3)ccc2O1	87	0	0	x	x	x	x
OC[C@@H]1[C@H](c2ccc(-c3ccccc3)cc2)[C@@H]2CN(CCC(F)(F)F)CCCCN12	104*	-1	x	103*	66	58*	105*
Cn1c(=O)c2c(nc(SCc3nn[nH]n3)n2Cc2ccccc2)n(C)c1=O	x	x	1	x	x	x	x
O=C(C1CCC1)N1CCCCN2[C@H](CO)[C@@H](c3ccc(C#CC4(O)CCCC4)cc3)[C@H]2C1	-20	1	x	x	x	x	x
O=C(NCSCc1cccc(C(F)(F)F)c1)Nc1ccc(F)c(Cl)c1	x	x	1	x	x	x	x
O=C(C[C@H]1CC[C@H]2[C@@H](COC[C@H](O)CN2S(=O)(=O)c2ccc(F)cc2)O1)N[C@H]1CCN(Cc2ccccc2)C1	100*	1	x	70	53	-11	-21
C[C@H](CO)N1C[C@H](C)[C@H](CN(C)S(=O)(=O)c2ccsc2)OCc2ccccc2-c2c(n(C)c3ccccc23)C1=O	68	0	1	x	x	x	x
C[C@H]1CN([C@@H](C)CO)S(=O)(=O)c2ccc(C#CCC3CCCC3)cc2O[C@H]1CN(C)C(=O)CC1CC1	122*	7	0	u	85	-4	104*
CCc1cnc(N2[C@H](C#N)[C@H](c3ccc(C#Cc4ccccc4F)cc3)[C@@H]2CO)s1	97*	-3	x	101*	112*	-27	-11
C[C@@H]1CN([C@@H](C)CO)C(=O)c2cc(NS(=O)(=O)c3ccc(Cl)cc3)ccc2O[C@@H](C)CCCCO[C@@H]1CN(C)S(=O)(=O)c1ccc(Cl)cc1	98*	-1	x	101*	114*	-28	14
Cc1cccc(S(=O)(=O)N2C[C@@H]3[C@H](c4ccccc42)[C@H](CO)N3CC2CCCC2)c1	98*	-2	x	104*	72	11	99*
Cc1ccc(S(=O)(=O)N(C)C[C@@H]2OCCCC[C@@H](C)Oc3ccc(NS(=O)(=O)c4ccc(Cl)cc4)cc3C(=O)N([C@H](C)CO)C[C@H]2C)cc1	77	-1	-1	x	x	x	x
Cc1cc(I)ccc1NC(=O)Cn1c([N+](=O)[O-])cnc1C	x	x	1	x	x	x	x
Cc1ccc(N(CC(N)=O)S(=O)(=O)c2ccc(Cl)cc2)cc1	x	x	0	x	x	x	x
COC(=O)c1ccccc1NC(=O)CN(C)S(=O)(=O)c1ccc2ccccc2c1	x	x	0	x	x	x	x
C[C@H](CO)N1C[C@H](C)[C@H](CN(C)Cc2cccnc2)Oc2cc(-c3ccncc3)ccc2S1(=O)=O	71	x	26	x	x	x	x
COc1ccc(S(=O)(=O)Nc2ccc3c(c2)C(=O)N([C@H](C)CO)C[C@H](C)[C@H](CN(C)S(=O)(=O)c2ccc(F)cc2)OCCCC[C@@H](C)O3)cc1	-2	-1	0	x	x	x	x
C[C@@H]1CN([C@@H](C)CO)S(=O)(=O)c2ccc(C3=CCCC3)cc2O[C@@H]1CN(C)S(=O)(=O)c1ccc(F)cc1	119*	1	0	106*	75	29	31*
COc1cc(NC(=O)COc2ccc(Br)cc2)ccc1NC(=O)c1ccco1	x	x	0	x	x	x	x
Cc1ccc(S(=O)(=O)N(C)C[C@@H]2OCCCC[C@H](C)Oc3ccc(NC(=O)C4CCCCC4)cc3C(=O)N([C@H](C)CO)C[C@@H]2C)cc1	80	0	0	x	x	x	x
COc1ccc(C(=O)Nc2ccc(C(=O)NCc3ccco3)cc2)cc1	x	x	0	x	x	x	x
SMILES	T cruzi growth-1	GASC1 inh	IDH1 R132H inh	T cruzi growth-2	T cruzi growth-3	NIH3T3 tox	NIH3T3 tox 2
Cn1c(SCC(=O)c2ccc(F)cc2)nnc1-c1cccc([N+](=O)[O-])c1	x	x	0	x	x	x	x
COc1ccc(NC(=O)N(C)C[C@@H]2OCCCC[C@H](C)Oc3ccc(N(C)C)cc3C(=O)N([C@H](C)CO)C[C@H]2C)cc1	33	4	2	x	x	x	x
N#C[C@@H]1[C@H](c2ccc(C#CC3CCCCC3)cc2)[C@@H](CO)N1C(=O)Nc1ccc(F)cc1	x	-4	x	x	x	x	x
COc1ccccc1CN1[C@@H]2c3ccc(C4=CCCC4)c(=O)n3C[C@H]1[C@H](CO)[C@H]2C(=O)N(C)C	142*	3	x	74	12	7	38*
CN(C)C(=O)[C@H]1[C@H](CO)[C@H]2Cn3c(ccc(C4=CCCCC4)c3=O)[C@H]2N1Cc1ccccn1	+	7	x	29	24	10	18
COc1ccccc1C#Cc1ccc([C@@H]2[C@H]3CN(C(=O)C4CCCC4)CCCCN3[C@H]2CO)cc1	95*	x	x	87	97*	86*	104*
CCc1nc(SCC(=O)Nc2ccc(C(C)=O)cc2)n[nH]1	x	x	0	x	x	x	x
CC(C)NC(=O)N1[C@@H](C#N)[C@@H](c2ccc(C#CC3CCCCC3)cc2)[C@@H]1CO	63	0	x	x	x	x	x
CCN(CC)C(=O)Oc1c(Br)cc(Br)c2ccc(C)nc12	x	x	-1	x	x	x	x
COc1ccc(C#Cc2ccc3c(c2)O[C@@H](CN(C)S(=O)(=O)c2ccccc2F)[C@@H](C)CN([C@@H](C)CO)S3(=O)=O)cc1	x	-9	-4	x	x	x	x
CC(C)NC(=O)N1[C@H](CO)[C@@H](c2ccc(C#CC3CCCCC3)cc2)[C@@H]1C#N	99*	0	x	94	105*	-20	105*
CCCC#Cc1ccc2c(c1)O[C@@H](CN(C)Cc1ccc3c(c1)OCO3)[C@H](C)CN([C@@H](C)CO)S2(=O)=O	u	18	0	98*	108*	51*	104*
Cc1cccc(OCC(=O)Nc2ccc3oc(-c4cncc(Br)c4)nc3c2)c1C	x	x	0	x	x	x	x
CC1CC(=O)c2c(ccc3c2C(=O)c2cccc(O)c2C3O)C1 (centres undefined)	x	x	0	x	x	x	x
CCC(CCCCC(=O)CCCCC1CCC(=O)O1)O[C@@H]1O[C@H](CO[C@@H]2O[C@H](CO)[C@@H](O)[C@H](O)[C@H]2O)[C@H](OC(=O)/C=C/c2ccc(O)cc2)[C@H](OC(C)=O)[C@H]1O (some centres undefined)	x	x	0	x	x	x	x

Screening data from PubChem.
